# Data taken from ChEMBL document CHEMBL1158956, “Biologically active metabolites from Xenorhabdus spp., Part 2. Benzopyran-1-one derivatives with gastroprotective activity” (1991).
# Active and inactive are the calls of the source. The calls are words filed in the database; no cut-off is given here.
# Legend:
# Salmonella typhimurium = experiment: Antimicrobial activity against Salmonella Typhimurium CT10; type: functional, Salmonella enterica subsp. enterica serovar Typhimurium; settings: Salmonella enterica
# In short: (§1)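 MIC by blood agar screen: DST agar with 10% defibrinated horse blood; inocula were undiluted overnight broth cultures; plates incubated aerobically overnight at 37°.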
# Proteus mirabilis = experiment: Antimicrobial activity against Proteus mirabilis C977; type: functional; in short: as §1
# Pseudomonas aeruginosa = experiment: Antimicrobial activity against Pseudomonas aeruginosa 1771P; type: functional; in short: as §1
# Acinetobacter lwoffii = experiment: Antimicrobial activity against Acinetobacter lwoffii BRL 2400; type: functional; in short: as §1
# Priestia megaterium = experiment: Antimicrobial activity against Bacillus megaterium NCIB 9376; type: functional; in short: as §1
# Corynebacterium xerosis = experiment: Antimicrobial activity against Corynebacterium xerosis NCTC 9755; type: functional; in short: as §1
# Micrococcus luteus = experiment: Antimicrobial activity against Sarcina lutea ATCC 8740; type: functional; in short: as §1
# Staphylococcus aureus [1] = experiment: Antimicrobial activity against Staphylococcus aureus Oxford NCTC 6571; type: functional; in short: as §1
# Staphylococcus aureus [2] = experiment: Antimicrobial activity against Staphylococcus aureus V573; type: functional; in short: as §1
# Streptococcus pyogenes = experiment: Antimicrobial activity against Streptococcus pyogenes CN10; type: functional; in short: as §1
# Streptococcus sanguinis = experiment: Antimicrobial activity against Streptococcus sanguis ATCC 10556; type: functional; in short: as §1
# Cryptococcus neoformans = experiment: Antimicrobial activity against Cryptococcus neoformans; type: functional
# In short: (§2)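 Microtiter MIC with twofold dilutions in defined (Yeast Nitrogen Base + 1% glucose) and complex (Sabouraud's glucose) broth; compound from DMSO stock, final DMSO <1%; inocula 10^3 and 10^5 cells/ml; incubated 2 days at 37°.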
# Rattus norvegicus [3] = experiment: Antiulcerogenic activity in stress-induced Wistar rat assessed as protection from ulcer at 25 mg/kg, po; type: functional
# Rattus norvegicus [4] = experiment: Antiulcerogenic activity in stress-induced Wistar rat assessed as protection from ulcer at 10 mg/kg, po; type: functional
# Escherichia coli [5] = experiment: Antimicrobial activity against Escherichia coli ESS; type: functional; in short: as §1
# Escherichia coli [6] = experiment: Antimicrobial activity against Escherichia coli 10418; type: functional; in short: as §1
# Escherichia coli [7] = experiment: Antimicrobial activity against Escherichia coli DCO; type: functional; in short: as §1
# Enterobacter cloacae = experiment: Antimicrobial activity against Enterobacter cloacae N1; type: functional; in short: as §1
# Klebsiella aerogenes = experiment: Antimicrobial activity against Klebsiella aerogenes A; type: functional; in short: as §1
# Citrobacter freundii = experiment: Antimicrobial activity against Citrobacter freundii ES; type: functional; in short: as §1
# Candida albicans = experiment: Antimicrobial activity against Candida albicans at 128 ug/ml after 2 days by twofold dilution method; type: functional, organism-based; in short: as §2
# Candida parapsilosis = experiment: Antimicrobial activity against Candida parapsilosis at 128 ug/ml after 2 days by twofold dilution method; type: functional, organism-based; in short: as §2
# Aspergillus niger = experiment: Antimicrobial activity against Aspergillus niger at […] after 2 days by tube dilution method; type: functional, organism-based
# In short: (§3)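 Tube dilution MIC in defined medium (Yeast Nitrogen Base + 1% glucose) and complex medium (Sabouraud's glucose broth); compound dissolved in DMSO, final DMSO <1%; tenfold dilutions 100 to 0.1 μg/ml; inoculum 10^4 spores/ml; 2 days at 37°.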
# Aspergillus fumigatus = experiment: Antimicrobial activity against Aspergillus fumigatus at […] after 2 days by tube dilution method; type: functional, organism-based; in short: as §3
# [8] = test system: Trichophyton mentagrophytes; experiment: Antimicrobial activity against Trichophyton mentagrophytes at 128 ug/ml after 11 days by twofold dilution method; type: functional, organism-based
# Trichophyton rubrum = experiment: Antimicrobial activity against Trichophyton rubrum at 128 ug/ml after 11 days by twofold dilution method; type: functional, organism-based
# Rattus norvegicus [9] = experiment: Antiulcerogenic activity in stress-induced Wistar rat assessed as protection from ulcer at 5 mg/kg, po; type: functional
Structure (SMILES),MIC (Salmonella typhimurium) [µg/mL],MIC (Proteus mirabilis) [µg/mL],MIC (Pseudomonas aeruginosa) [µg/mL],MIC (Acinetobacter lwoffii) [µg/mL],MIC (Priestia megaterium) [µg/mL],MIC (Corynebacterium xerosis) [µg/mL],MIC (Micrococcus luteus) [µg/mL],MIC (Staphylococcus aureus [1]) [µg/mL],MIC (Staphylococcus aureus [2]) [µg/mL],MIC (Streptococcus pyogenes) [µg/mL],MIC (Streptococcus sanguinis) [µg/mL],Activity (Rattus norvegicus [3]) [%],Activity (Rattus norvegicus [4]) [%],MIC (Escherichia coli [5]) [µg/mL],MIC (Escherichia coli [6]) [µg/mL],MIC (Escherichia coli [7]) [µg/mL],MIC (Enterobacter cloacae) [µg/mL],MIC (Klebsiella aerogenes) [µg/mL],MIC (Citrobacter freundii) [µg/mL],also measured
CC(C)CC(NC(=O)C(O)C(O)C(N)CCCNC(=N)N)C1Cc2cccc(O)c2C(=O)O1 (stereo unspecified) [XENOCOUMACIN 1],> 100,> 100,> 100,2.5,2.5,1,1,10,25,1,10,74,8,0.5,2.5,10,> 100,> 100,> 100,MIC (Cryptococcus neoformans): 0.125 µg/mL
CC(C)CC(NC(=O)C(O)C(O)C1CCCN1)C1Cc2cccc(O)c2C(=O)O1 (stereo unspecified) [XENOCOUMACIN 2],> 100,> 100,> 100,5,5,5,5,5,> 100,5,10,70,61,2.5,50,> 100,> 100,> 100,> 100,Activity (Candida albicans): inactive; Activity (Candida parapsilosis): inactive; Activity (Aspergillus niger): inactive; Activity (Aspergillus fumigatus): inactive; Activity [8]: inactive; Activity (Trichophyton rubrum): inactive; Activity (Rattus norvegicus [9]): 26%
